Measurements from ChEMBL document CHEMBL2029233, “Des-acyl ghrelin fragments and analogues promote survival of pancreatic β-cells and human pancreatic islets and prevent diabetes in streptozotocin-treated rats” (2012).
The source made the active and inactive calls. The rule behind the calls is not given here. Peptide text beside a SMILES is read from it.

How the values were obtained:
Pancreatic islet [1] = assay: Cytoprotective activity in human pancreatic islet cells assessed as inhibition of IFN-gamma/TNFalpha/IL1beta-induced cell death at 100 nM after 24 hrs by MTT assay relative to control; assay type: functional
Procedure, shortened: (§1)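 Human donor islets (purity >70%, 25/well) serum-starved 24 h, then 24 h serum-free with peptide (1–100 nM), alone or with IFN-γ 100 ng/mL, TNF-α 200 ng/mL, IL-1β 10 ng/mL. MTT 1 mg/mL ~1 h, DMSO, A570. Percent of serum-free or cytokine control. ≥3 experiments in quadruplicate.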

HIT-T15 [2] = assay: Cytoprotective activity in hamster HIT-T15 cells assessed as inhibition of IFN-gamma/TNFalpha/IL1beta-induced cell death at 1 to 100 nM after 24 hrs by MTT assay relative to control; assay type: functional, cell-based; conditions: Mesocricetus auratus
Procedure, shortened: (§2)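 HIT-T15 cells (5×10^3/well) serum-starved 24 h, then 24 h serum-free with IFN-γ 100 ng/mL, TNF-α 200 ng/mL, IL-1β 10 ng/mL plus peptide (1–100 nM). MTT 1 mg/mL ~1 h, formazan dissolved in DMSO, A570. Reported as percent of cytokine control. Mean ± SE of ≥3 experiments in quadruplicate.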

Pancreatic islet [3] = assay: Cytoprotective activity in human pancreatic islet cells assessed as inhibition of serum starvation-induced cell death at 1 nM after 24 hrs by MTT assay relative to control; assay type: functional; procedure, shortened: as §1
Pancreatic islet [4] = assay: Cytoprotective activity in human pancreatic islet cells assessed as inhibition of serum starvation-induced cell death at 10 nM after 24 hrs by MTT assay relative to control; assay type: functional; procedure, shortened: as §1
Pancreatic islet [5] = assay: Cytoprotective activity in human pancreatic islet cells assessed as inhibition of IFN-gamma/TNFalpha/IL1beta-induced cell death at 10 nM after 24 hrs by MTT assay relative to control; assay type: functional; procedure, shortened: as §1
Pancreatic islet [6] = assay: Cytoprotective activity in human pancreatic islet cells assessed as inhibition of serum starvation-induced cell death at 100 nM after 24 hrs by MTT assay relative to control; assay type: functional; procedure, shortened: as §1
Pancreatic islet [7] = assay: Cytoprotective activity in human pancreatic islet cells assessed as inhibition of IFN-gamma/TNFalpha/IL1beta-induced cell death at 1 nM after 24 hrs by MTT assay relative to control; assay type: functional; procedure, shortened: as §1
HIT-T15 [8] = assay: Cytoprotective activity in hamster HIT-T15 cells assessed as inhibition of serum starvation-induced cell death at 1 to 100 nM after 24 hrs by MTT assay relative to control; assay type: functional, cell-based; conditions: Mesocricetus auratus
Procedure, shortened: (§3)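 Viability by MTT in HIT-T15 cells seeded at 5×10^3/well, serum-starved 24 h, then 24 h more in serum-free medium with peptide (1–100 nM). MTT 1 mg/mL ~1 h, DMSO solubilization, absorbance 570 nm. Expressed as percent of serum-free control. Mean ± SE, ≥3 experiments in quadruplicate.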

HIT-T15 [9] = assay: Antiapoptotic activity in hamster HIT-T15 cells assessed as reduction in IFN-gamma/TNFalpha/IL1beta-induced apoptosis at 10 nM after 24 hrs by Hoechst staining relative to control; assay type: functional, cell-based; conditions: Mesocricetus auratus
Procedure, shortened: (§4)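 HIT-T15 cells serum-starved 24 h, then 24 h in serum-free medium with IFN-γ 100 ng/mL, TNF-α 200 ng/mL, IL-1β 10 ng/mL plus peptide. Cells pooled with floating cells, formaldehyde-fixed, ethanol-stored, stained with 10 μg/mL Hoechst 33258. Condensed/fragmented nuclei counted, 500 nuclei in duplicate, n = 3. Reported as percent apoptotic cells.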

HIT-T15 [10] = assay: Antiapoptotic activity in hamster HIT-T15 cells assessed as reduction in IFN-gamma/TNFalpha/IL1beta-induced apoptosis at 100 nM after 24 hrs by Hoechst staining relative to control; assay type: functional, cell-based; conditions: Mesocricetus auratus; procedure, shortened: as §4
EPC [11] = assay: Cytoprotective activity in human EPC assessed as decrease in H2O2-induced senescence associated beta-galactosidase positive cells at 10 uM after 24 hrs; assay type: functional
Procedure, shortened: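 EPCs given test peptides (1 μM or 10 μM) with or without H₂O₂ for 24 h. Cells then fixed in 2% paraformaldehyde for 3 min and stained 24 h at 37 °C with X-gal solution. SA-β-gal-positive cells counted out of 100 at 20× by three investigators.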

HIT-T15 [12] = assay: Cytoprotective activity in hamster HIT-T15 cells assessed as inhibition of serum starvation-induced cell death after 24 hrs by MTT assay relative to control; assay type: functional, cell-based; conditions: Mesocricetus auratus; procedure, shortened: as §3
[13] = biological target: Ras-related C3 botulinum toxin substrate 1 (Homo sapiens) (UniProt P63000); assay: Inhibition of Rac1 activation
EPC [14] = assay: Cytoprotective activity in human EPC assessed as decrease in H2O2-induced ROS production after 2 hrs by DCF-DA flow cytometry assay; assay type: functional
Procedure, shortened: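 Human EPCs from peripheral blood mononuclear cells, cultured 21 days on collagen I in EGM-2. ROS measured by flow cytometry using DCF-DA (0.5 μM final) after 2 h of treatment. H₂O₂ 150 μM as positive control.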

HIT-T15 [15] = assay: Cytoprotective activity in hamster HIT-T15 cells assessed as inhibition of IFN-gamma/TNFalpha/IL1beta-induced cell death after 24 hrs by MTT assay relative to control; assay type: functional, cell-based; conditions: Mesocricetus auratus; procedure, shortened: as §2
HIT-T15 [16] = assay: Cytoprotective activity in hamster HIT-T15 cells assessed as inhibition of IFN-gamma/TNFalpha/IL1beta-induced cell death at 10 to 100 nM after 24 hrs by MTT assay relative to control; assay type: functional, cell-based; conditions: Mesocricetus auratus; procedure, shortened: as §2

Row | Compound | Activity (HIT-T15 [2]) | Activity (HIT-T15 [8]) | also measured
1 | H-ESKKPPAKLQPR-OH | inactive | inactive | Activity (Pancreatic islet [1]): inactive; Activity (Pancreatic islet [3]): inactive; Activity (Pancreatic islet [4]): inactive; Activity (Pancreatic islet [5]): inactive; Activity (Pancreatic islet [6]): inactive; Activity (Pancreatic islet [7]): inactive
2 | H-SAEHQRVQ-NH2 | Active | Active | –
3 | H-SPEHQRAQ-NH2 | Active | Active | –
4 | H-GSSFL-NH2 | inactive | inactive | Activity (Pancreatic islet [1]): inactive; Activity (Pancreatic islet [3]): inactive; Activity (Pancreatic islet [4]): inactive; Activity (Pancreatic islet [5]): inactive; Activity (Pancreatic islet [6]): inactive; Activity (Pancreatic islet [7]): inactive
5 | H-SPAHQRVQ-NH2 | Active | Active | –
6 | CC(C)[C@H](NC(=O)[C@H](CCCNC(=N)N)NC(=O)[C@H](CCC(N)=O)NC(=O)[C@H](Cc1cnc[nH]1)NC(=O)[C@H](CCC(=O)O)NC(=O)[C@@H]1CCCN1C(=O)[C@H](N)CO)C(=O)N[C@@H](CCC(N)=O)C(N)=O | inactive | inactive | –
7 | CC(C)[C@@H](NC(=O)[C@H](N)CCC(N)=O)C(=O)N[C@H](CCCNC(=N)N)C(=O)N[C@H](CCC(N)=O)C(=O)N[C@H](Cc1cnc[nH]1)C(=O)N[C@H](CCC(=O)O)C(=O)N1CCC[C@@H]1C(=O)N[C@H](CO)C(N)=O | inactive | inactive | –
8 | N=C(N)NCCC[C@H](NC(=O)[C@H](CCC(N)=O)NC(=O)[C@H](Cc1cnc[nH]1)NC(=O)[C@@H](N)CCC(=O)O)C(N)=O (H-EHQR-NH2) | inactive | – | –
9 | H-SPEHQAVQ-NH2 | inactive | inactive | –
10 | CC(C)[C@H](NC(=O)[C@H](CCCNC(=N)N)NC(=O)[C@H](CCC(N)=O)NC(=O)[C@H](Cc1cnc[nH]1)NC(=O)[C@@H](CCC(=O)O)NC(=O)[C@@H]1CCCN1C(=O)[C@@H](N)CO)C(=O)N[C@@H](CCC(N)=O)C(N)=O | inactive | inactive | –
11 | CC(C)[C@H](NC(=O)[C@H](CCCNC(=N)N)NC(=O)[C@H](CCC(N)=O)NC(=O)[C@@H](Cc1cnc[nH]1)NC(=O)[C@H](CCC(=O)O)NC(=O)[C@@H]1CCCN1C(=O)[C@@H](N)CO)C(=O)N[C@@H](CCC(N)=O)C(N)=O | inactive | inactive | –
12 | CC(C)[C@H](NC(=O)[C@H](CCCNC(=N)N)NC(=O)[C@H](CCC(N)=O)NC(=O)[C@H](Cc1cnc[nH]1)NC(=O)[C@H](CCC(=O)O)NC(=O)[C@H]1CCCN1C(=O)[C@@H](N)CO)C(=O)N[C@@H](CCC(N)=O)C(N)=O | inactive | inactive | –
13 | N=C(N)NCCC[C@H](NC(=O)[C@H](CCC(N)=O)NC(=O)[C@@H](N)Cc1cnc[nH]1)C(N)=O (H-His-Gln-Arg-NH2) | inactive | – | –
14 | CC(C)[C@H](NC(=O)[C@H](CCCNC(=N)N)NC(=O)[C@H](CCC(N)=O)NC(=O)[C@H](Cc1cnc[nH]1)NC(=O)[C@H](CCC(=O)O)NC(=O)[C@@H]1CCCN1C(=O)[C@@H](N)CO)C(=O)N[C@H](CCC(N)=O)C(N)=O | inactive | inactive | –
15 | CC(C)[C@H](NC(=O)[C@H](CCCNC(=N)N)NC(=O)[C@@H](CCC(N)=O)NC(=O)[C@H](Cc1cnc[nH]1)NC(=O)[C@H](CCC(=O)O)NC(=O)[C@@H]1CCCN1C(=O)[C@@H](N)CO)C(=O)N[C@@H](CCC(N)=O)C(N)=O | inactive | inactive | –
16 | H-SPEHARVQ-NH2 | inactive | inactive | –
17 | H-EHQRVQ-NH2 | Active | – | Activity (HIT-T15 [9]): Active; Activity (HIT-T15 [10]): Active
18 | CC(C)[C@@H]1NC(=O)[C@H](CCCNC(=N)N)NC(=O)[C@H](CCC(N)=O)NC(=O)[C@H](Cc2cnc[nH]2)NC(=O)[C@H](CCC(=O)O)NC(=O)[C@@H]2CCCN2C(=O)[C@H](CO)NC(=O)[C@H](CCC(N)=O)NC1=O (cyclo(EHQRVQSP)) | – | – | Activity (EPC [11]): Active; Activity (HIT-T15 [12]): Dose-dependent effect; inhibition [13]: Active; Activity (EPC [14]): Active; Activity (HIT-T15 [15]): Dose-dependent effect
19 | CC(C)[C@@H](NC(=O)[C@H](CCCNC(=N)N)NC(=O)[C@H](CCC(N)=O)NC(=O)[C@H](Cc1cnc[nH]1)NC(=O)[C@H](CCC(=O)O)NC(=O)[C@@H]1CCCN1C(=O)[C@@H](N)CO)C(=O)N[C@@H](CCC(N)=O)C(N)=O | inactive | inactive | –
20 | CC(C)[C@H](NC(=O)[C@H](CCCNC(=N)N)NC(=O)[C@H](CCC(N)=O)NC(=O)[C@@H](N)Cc1cnc[nH]1)C(N)=O (H-HQRV-NH2) | – | – | Activity (HIT-T15 [16]): Active
21 | H-GSSFLSPEHQRVQQ-NH2 | Active | Active | Activity (Pancreatic islet [1]): Active; Activity (Pancreatic islet [4]): Active; Activity (Pancreatic islet [5]): inactive; Activity (Pancreatic islet [6]): Active; Activity (Pancreatic islet [7]): inactive
22 | H-APEHQRVQ-NH2 | Active | Active | –
23 | H-SPEAQRVQ-NH2 | Active | Active | –
24 | CC(C)[C@H](NC(=O)[C@@H](CCCNC(=N)N)NC(=O)[C@H](CCC(N)=O)NC(=O)[C@H](Cc1cnc[nH]1)NC(=O)[C@H](CCC(=O)O)NC(=O)[C@@H]1CCCN1C(=O)[C@@H](N)CO)C(=O)N[C@@H](CCC(N)=O)C(N)=O | inactive | inactive | –
25 | CC(C)[C@@H](NC(=O)[C@@H](CCCNC(=N)N)NC(=O)[C@@H](CCC(N)=O)NC(=O)[C@@H](Cc1cnc[nH]1)NC(=O)[C@@H](CCC(=O)O)NC(=O)[C@H]1CCCN1C(=O)[C@H](N)CO)C(=O)N[C@H](CCC(N)=O)C(N)=O | inactive | inactive | –
26 | H-GSSFLSPEHQRVQQRKES-NH2 | Active | Active | Activity (Pancreatic islet [1]): inactive; Activity (Pancreatic islet [3]): Active; Activity (Pancreatic islet [4]): Active; Activity (Pancreatic islet [5]): Active; Activity (Pancreatic islet [6]): inactive; Activity (Pancreatic islet [7]): Active
27 | H-SPEHQRVA-NH2 | Active | Active | –
